Laboratory results from ChEMBL document CHEMBL1128718, “2-Substituted penems with amino acid-related side chains: synthesis and antibacterial activity of a new series of beta-lactam antibiotics” (1995).
Converted amounts (≈) assume the structure as drawn.

Assays:
Type in all cases: functional
Listeria monocytogenes = assay: In Vitro Anti Bacterial Activity (MIC90) against 90% of tested clinical Isolates of Listeria monocytogenes (20)
Outline: (§1)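 Over 500 clinical isolates tested in total; the line gives the isolate count. MIC90 for aerobes by dilution in Mueller Hinton 2 medium, inoculum 10⁴ cells/mL, incubated 24 h at 37 °C.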

Streptococcus pneumoniae = assay: In Vitro Anti Bacterial Activity (MIC90) against 90% of tested clinical Isolates of Streptococcus pneumoniae (23)
Staphylococcus aureus [1] = assay: In vitro antibacterial activity against Sa(II) Staphylococcus aureus ATCC 25923
Outline: (§2)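 Panel of standard ATCC strains plus modified strains: methicillin-resistant, hyperpermeable, β-lactamase-producing (TEM1, TEM2, SHV) and β-lactamase-lacking. MIC determined in Mueller Hinton 2 medium, inoculum 10⁴ cells/mL, incubated 24 h at 37 °C.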

Pseudomonas aeruginosa [2] = assay: In Vitro antibacterial activity against (Pa) Pseudomonas aeruginosa ATCC 27853; outline: as §2
Pseudomonas aeruginosa [3] = assay: In Vitro antibacterial activity against (Pa G242) hyperpermeable Pseudomonas aeruginosa strain; outline: as §2
Enterococcus faecium = assay: In Vitro Anti Bacterial Activity (MIC90) against 90% of tested clinical Isolates of Enterococcus faecium(47); outline: as §1
Moraxella catarrhalis = assay: In Vitro Anti Bacterial Activity (MIC90) against 90% of tested clinical Isolates of Branhamella catarrhalis(27)
Escherichia coli [4] = assay: In Vitro antibacterial activity against (Ec TEM2) Escherichia coli […] strain; outline: as §2
Staphylococcus aureus [5] = assay: In vitro antibacterial activity against Sa MR(II) homogeneous methicillin resistant Staphylococcus aureus
Outline: (§3)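 MIC was determined in Mueller Hinton 2 medium with an inoculum of 10⁴ cells/mL and incubation for 24 h at 37 °C. Strains: Sa(I) is S. aureus ATCC 29213; Sa MR(I) is a heterogeneous methicillin-resistant S. aureus; Sa MR(II) is a homogeneous methicillin-resistant S. aureus.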

[6] = tested on: Staphylococcus epidermidis; assay: In Vitro Anti Bacterial Activity (MIC90) against 90% of tested clinical Isolates of Staphylococcus epidermidis (13); outline: as §1
Haemophilus influenzae = assay: In Vitro Anti Bacterial Activity (MIC90) against 90% of tested clinical Isolates of Haemophilus Influenzae(21)
Outline: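 Clinical isolates. MIC90 in Haemophilus Test Medium Base plus Haemophilus Test Medium Supplement, inoculum 10⁴ cells/mL, incubated 24–48 h at 37 °C.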

Klebsiella aerogenes = assay: In Vitro Anti Bacterial Activity (MIC90) against 90% of tested clinical Isolates of Enterobacter aerogenes(19); outline: as §1
Escherichia coli [7] = assay: In Vitro Anti Bacterial Activity (MIC90) against 90% of tested clinical Isolates of Escherichia coli; outline: as §1
Bacteroides fragilis = assay: In Vitro Anti Bacterial Activity (MIC90) against 90% of tested clinical Isolates of Bacteroides fragilis(15)
Outline: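 Anaerobic clinical isolates. MIC90 by dilution in Wilkins-Chalgren agar, inoculum 10⁵ cells/mL, incubated 24–48 h at 37 °C.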

Streptococcus agalactiae = assay: In Vitro Anti Bacterial Activity (MIC90) against 90% of tested clinical Isolates of Streptococcus agalactiaeB(21)
Clostridium perfringens = assay: In Vitro Anti Bacterial Activity (MIC90) against 90% of tested clinical Isolates of Clostridium perfringens(27)
Outline: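 MIC90 over clinical isolates of this anaerobic species, taken from the MIC distribution. Anaerobes were tested on Wilkins-Chalgren agar with an inoculum of 10⁵ cells/mL and incubated 24–48 h at 37 °C.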

Pseudomonas aeruginosa [8] = assay: In Vitro antibacterial activity against (Pa) hyperpermeable Pseudomonas aeruginosa […] strain; outline: as §2
Yersinia sp. = assay: In Vitro Anti Bacterial Activity (MIC90) against 90% of tested clinical Isolates of Yersinia species(20); conditions: Yersinia sp. (in: enterobacteria)
Staphylococcus aureus [9] = assay: In Vitro Anti Bacterial Activity (MIC90) against 90% of tested clinical Isolates of Staphylococcus aureus MV (20)
Staphylococcus aureus [10] = assay: In vitro antibacterial activity against Sa(I) Staphylococcus aureus ATCC 29213; outline: as §3
Staphylococcus aureus [11] = assay: In vitro antibacterial activity against Sa MR(I) heterogeneous methicillin resistant Staphylococcus aureus; outline: as §3
Citrobacter freundii = assay: In Vitro Anti Bacterial Activity (MIC90) against 90% of tested clinical Isolates of Citrobacter freundii(20); outline: as §1
Escherichia coli [12] = assay: In Vitro antibacterial activity against (Ec) Escherichia coli ATCC 25922; outline: as §2
Enterococcus faecalis [13] = assay: In Vitro Anti Bacterial Activity (MIC90) against 90% of tested clinical Isolates of Enterococcus faecalis(47); outline: as §1
Staphylococcus aureus [14] = assay: In Vitro Anti Bacterial Activity (MIC90) against 90% of tested clinical Isolates of Staphylococcus aureus MS (6); outline: as §1
Klebsiella pneumoniae = assay: In Vitro Anti Bacterial Activity (MIC90) against 90% of tested clinical Isolates of Klebsiella pneumoniae(20); outline: as §1
Enterococcus faecalis [15] = assay: In Vitro antibacterial activity against (Ef) Enterococcus faecalis ATCC 29212; outline: as §2
Aeromonas = assay: In Vitro Anti Bacterial Activity (MIC90) against 90% of tested clinical Isolates of Aeromonas species(21); outline: as §1
Escherichia coli [16] = assay: In Vitro antibacterial activity against (Ec TEM1) Escherichia coli […] strain; outline: as §2
Pseudomonas aeruginosa [17] = assay: In Vitro Anti Bacterial Activity (MIC90) against 90% of tested clinical Isolates of Pseudomonas aeruginosa(11); outline: as §1
Escherichia coli [18] = assay: In Vitro antibacterial activity against (Ec DC2) hyperpermeable Escherichia coli strain; outline: as §2
Escherichia coli [19] = assay: In Vitro antibacterial activity against (Ec L) Escherichia coli […] strain; outline: as §2
Streptococcus pyogenes = assay: In Vitro Anti Bacterial Activity (MIC90) against 90% of tested clinical Isolates of Streptococcus pyogenes(31)
[20] = tested on: Stenotrophomonas maltophilia; assay: In Vitro Anti Bacterial Activity (MIC90) against 90% of tested clinical Isolates of Xanthomonas maltophilia(9); outline: as §1
Escherichia coli [21] = assay: In Vitro antibacterial activity against (Ec SHV) Escherichia coli […] strain; outline: as §2
[22] = tested on: Acinetobacter calcoaceticus subsp. anitratus; assay: In Vitro Anti Bacterial Activity (MIC90) against 90% of tested clinical Isolates of Acinetobacter anitratus(20); outline: as §1
Providencia stuartii = assay: In Vitro Anti Bacterial Activity (MIC90) against 90% of tested clinical Isolates of Providencia stuartii(10); outline: as §1
Proteus mirabilis = assay: In Vitro Anti Bacterial Activity (MIC90) against 90% of tested clinical Isolates of Proteus mirabilis(16); outline: as §1
Proteus vulgaris = assay: In Vitro Anti Bacterial Activity (MIC90) against 90% of tested clinical Isolates of Proteus vulgaris(10); outline: as §1
Providencia rettgeri = assay: In Vitro Anti Bacterial Activity (MIC90) against 90% of tested clinical Isolates of Providencia rettgeri(10); outline: as §1
Morganella morganii = assay: In Vitro Anti Bacterial Activity (MIC90) against 90% of tested clinical Isolates of Morganella morganii(10); outline: as §1

C[C@@H](O)[C@H]1C(=O)N2C(C(=O)O)=C(CN3CCC[C@@H]3C(N)=O)S[C@H]12
MIC90 (Listeria monocytogenes): 2 mg/L (≈ 5.86 µM)
MIC90 (Streptococcus pneumoniae): 0.5 mg/L (≈ 1.46 µM)
MIC (Staphylococcus aureus [1]): 0.015 mg/L (≈ 0.0439 µM)
MIC (Pseudomonas aeruginosa [2]): 32 mg/L (≈ 93.7 µM)
MIC (Pseudomonas aeruginosa [3]): 1 mg/L (≈ 2.93 µM)
MIC90 (Enterococcus faecium): > 64 mg/L
MIC90 (Moraxella catarrhalis): 2 mg/L (≈ 5.86 µM)
MIC (Escherichia coli [4]): 1 mg/L (≈ 2.93 µM)
MIC (Staphylococcus aureus [5]): 4 mg/L (≈ 11.7 µM)
MIC90 [6]: 0.12 mg/L (≈ 0.352 µM)
MIC90 (Haemophilus influenzae): 2 mg/L (≈ 5.86 µM)
MIC90 (Klebsiella aerogenes): 16 mg/L (≈ 46.9 µM)
MIC90 (Escherichia coli [7]): 1 mg/L (≈ 2.93 µM)
MIC90 (Bacteroides fragilis): 16 mg/L (≈ 46.9 µM)
MIC90 (Streptococcus agalactiae): 0.12 mg/L (≈ 0.352 µM)
MIC90 (Clostridium perfringens): 1 mg/L (≈ 2.93 µM)
MIC (Pseudomonas aeruginosa [8]): 0.25 mg/L (≈ 0.732 µM)
MIC90 (Yersinia sp.): 1 mg/L (≈ 2.93 µM)
MIC90 (Staphylococcus aureus [9]): 8 mg/L (≈ 23.4 µM)
MIC (Staphylococcus aureus [10]): 0.06 mg/L (≈ 0.176 µM)
MIC (Staphylococcus aureus [11]): 0.12 mg/L (≈ 0.352 µM)
MIC90 (Citrobacter freundii): 1 mg/L (≈ 2.93 µM)
MIC (Escherichia coli [12]): 1 mg/L (≈ 2.93 µM)
MIC90 (Enterococcus faecalis [13]): 32 mg/L (≈ 93.7 µM)
MIC90 (Staphylococcus aureus [14]): 0.06 mg/L (≈ 0.176 µM)
MIC90 (Klebsiella pneumoniae): 1 mg/L (≈ 2.93 µM)
MIC (Enterococcus faecalis [15]): 16 mg/L (≈ 46.9 µM)
MIC90 (Aeromonas): 0.25 mg/L (≈ 0.732 µM)
MIC (Escherichia coli [16]): 1 mg/L (≈ 2.93 µM)
MIC90 (Pseudomonas aeruginosa [17]): > 64 mg/L
MIC (Escherichia coli [18]): 0.5 mg/L (≈ 1.46 µM)
MIC (Escherichia coli [19]): 1 mg/L (≈ 2.93 µM)
MIC90 (Streptococcus pyogenes): 0.5 mg/L (≈ 1.46 µM)
MIC90 [20]: > 64 mg/L
MIC (Escherichia coli [21]): 1 mg/L (≈ 2.93 µM)
MIC90 [22]: 32 mg/L (≈ 93.7 µM)

C[C@@H](O)[C@H]1C(=O)N2C(C(=O)O)=C(CN(C)CC(N)=O)S[C@H]12
MIC90 (Providencia stuartii): 2 mg/L (≈ 6.34 µM)
MIC90 (Listeria monocytogenes): 0.5 mg/L (≈ 1.59 µM)
MIC90 (Streptococcus pneumoniae): 0.06 mg/L (≈ 0.19 µM)
MIC (Staphylococcus aureus [1]): 0.015 mg/L (≈ 0.0476 µM)
MIC (Pseudomonas aeruginosa [2]): > 64 mg/L
MIC (Pseudomonas aeruginosa [3]): 4 mg/L (≈ 12.7 µM)
MIC90 (Proteus mirabilis): 1 mg/L (≈ 3.17 µM)
MIC90 (Enterococcus faecium): > 64 mg/L
MIC90 (Moraxella catarrhalis): 0.25 mg/L (≈ 0.793 µM)
MIC (Escherichia coli [4]): 0.5 mg/L (≈ 1.59 µM)
MIC (Staphylococcus aureus [5]): 1 mg/L (≈ 3.17 µM)
MIC90 [6]: 0.015 mg/L (≈ 0.0476 µM)
MIC90 (Haemophilus influenzae): 2 mg/L (≈ 6.34 µM)
MIC90 (Klebsiella aerogenes): 8 mg/L (≈ 25.4 µM)
MIC90 (Escherichia coli [7]): 0.25 mg/L (≈ 0.793 µM)
MIC90 (Bacteroides fragilis): 2 mg/L (≈ 6.34 µM)
MIC90 (Proteus vulgaris): 2 mg/L (≈ 6.34 µM)
MIC90 (Streptococcus agalactiae): 0.06 mg/L (≈ 0.19 µM)
MIC90 (Clostridium perfringens): 0.5 mg/L (≈ 1.59 µM)
MIC (Pseudomonas aeruginosa [8]): 0.5 mg/L (≈ 1.59 µM)
MIC90 (Providencia rettgeri): 2 mg/L (≈ 6.34 µM)
MIC90 (Yersinia sp.): 0.5 mg/L (≈ 1.59 µM)
MIC90 (Staphylococcus aureus [9]): 4 mg/L (≈ 12.7 µM)
MIC (Staphylococcus aureus [10]): 0.06 mg/L (≈ 0.19 µM)
MIC90 (Morganella morganii): 2 mg/L (≈ 6.34 µM)
MIC (Staphylococcus aureus [11]): 0.06 mg/L (≈ 0.19 µM)
MIC90 (Citrobacter freundii): 1 mg/L (≈ 3.17 µM)
MIC (Escherichia coli [12]): 0.25 mg/L (≈ 0.793 µM)
MIC90 (Enterococcus faecalis [13]): 8 mg/L (≈ 25.4 µM)
MIC90 (Staphylococcus aureus [14]): 0.0075 mg/L (≈ 0.0238 µM)
MIC90 (Klebsiella pneumoniae): 0.5 mg/L (≈ 1.59 µM)
MIC (Enterococcus faecalis [15]): 4 mg/L (≈ 12.7 µM)
MIC90 (Aeromonas): 1 mg/L (≈ 3.17 µM)
MIC (Escherichia coli [16]): 0.25 mg/L (≈ 0.793 µM)
MIC90 (Pseudomonas aeruginosa [17]): > 64 mg/L
MIC (Escherichia coli [18]): 0.25 mg/L (≈ 0.793 µM)
MIC (Escherichia coli [19]): 0.25 mg/L (≈ 0.793 µM)
MIC90 (Streptococcus pyogenes): 0.06 mg/L (≈ 0.19 µM)
MIC90 [20]: > 64 mg/L
MIC (Escherichia coli [21]): 0.5 mg/L (≈ 1.59 µM)
MIC90 [22]: 16 mg/L (≈ 50.7 µM)
